Assays:
Assay type in all cases: functional
[1] = Growth inhibition of human HCT15 cells at 10 uM after 48 hrs by sulforhodamine B assay; conditions: HCT-15, 48 h, read-out: GI
How it was run: (§1)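 Run at NCI on the 60-line panel. Cells grown in RPMI 1640 with 5% FBS and 2 mM L-glutamine, plated at 5000–40,000 cells/well by doubling time, and held 24 h at 37 °C before dosing. Drug (DMSO stock) given at a single final 10 µM in triplicate wells for 48 h. Adherent cells fixed with cold TCA (10% final), suspension cells with 16% TCA. SRB stain read at 515 nm. Percent growth from Tz, C and Ti.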

NCI-H322M = test: Growth inhibition of human NCI-H322M cells at 10 uM after 48 hrs by sulforhodamine B assay; conditions: read-out: GI; how it was run: as §1
KM12 = test: Growth inhibition of human KM12 cells at 10 uM after 48 hrs by sulforhodamine B assay; conditions: KM12, 48 h, read-out: GI; how it was run: as §1
ACHN = test: Growth inhibition of human ACHN cells at 10 uM after 48 hrs by sulforhodamine B assay; conditions: read-out: GI; how it was run: as §1
[2] = Growth inhibition of human Caki1 cells at 10 uM after 48 hrs by sulforhodamine B assay; conditions: CAKI-1, 48 h, read-out: GI; how it was run: as §1
NCI-H522 = test: Growth inhibition of human NCI-H522 cells at 10 uM after 48 hrs by sulforhodamine B assay; conditions: NCI-H522, 48 h, read-out: GI; how it was run: as §1
[3] = Growth inhibition of human SNB75 cells at 10 uM after 48 hrs by sulforhodamine B assay; conditions: SNB-75, 48 h, read-out: GI; how it was run: as §1
MDA-MB-468 = test: Growth inhibition of human MDA-MB-468 cells at 10 uM after 48 hrs by sulforhodamine B assay; conditions: MDA-MB-468, 48 h, read-out: GI; how it was run: as §1
[4] = Growth inhibition of human HOP62 cells at 10 uM after 48 hrs by sulforhodamine B assay; conditions: HOP-62, 48 h, read-out: GI; how it was run: as §1
[5] = Growth inhibition of human LOXIMVI cells at 10 uM after 48 hrs by sulforhodamine B assay; conditions: LOX IMVI, read-out: GI; how it was run: as §1
[6] = Growth inhibition of human RPMI8226 cells at 10 uM after 48 hrs by sulforhodamine B assay; conditions: RPMI-8226, 48 h, read-out: GI; how it was run: as §1
[7] = Growth inhibition of human SF295 cells at 10 uM after 48 hrs by sulforhodamine B assay; conditions: SF-295, 48 h, read-out: GI; how it was run: as §1
[8] = Growth inhibition of human UACC257 cells at 10 uM after 48 hrs by sulforhodamine B assay; conditions: UACC-257, 48 h, read-out: GI
How it was run: (§2)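 NCI-60 panel, adherent cells grown in RPMI 1640 with 5% FBS and 2 mM L-glutamine, plated at 5000–40,000 cells/well and preincubated 24 h at 37 °C, 5% CO2. 10 µM final compound from DMSO stock, triplicate wells, 48 h. Fixed with cold TCA (10% final, 60 min, 4 °C) and stained with 0.4% SRB. Absorbance read at 515 nm; growth calculated against time-zero and control wells.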

[9] = Growth inhibition of human PC3 cells at 10 uM after 48 hrs by sulforhodamine B assay; conditions: PC-3, 48 h, read-out: GI; how it was run: as §1
MDA-MB-435 = test: Growth inhibition of human MDA-MB-435 cells at 10 uM after 48 hrs by sulforhodamine B assay; conditions: MDA-MB-435, 48 h, read-out: GI; how it was run: as §1
SK-MEL-28 = test: Growth inhibition of human SK-MEL-28 cells at 10 uM after 48 hrs by sulforhodamine B assay; conditions: SK-MEL-28, 48 h, read-out: GI; how it was run: as §1
SR = test: Growth inhibition of human SR cells at 10 uM after 48 hrs by sulforhodamine B assay; conditions: read-out: GI
How it was run: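 NCI-60 screen. Cells were grown in RPMI 1640 with 5% FBS and 2 mM L-glutamine, plated at 5000–40,000 cells/well and held 24 h at 37 °C, 5% CO2. Single 10 µM final dose from DMSO stock, triplicate wells, 48 h. Settled cells were fixed with 80% TCA (16% final) and stained with 0.4% SRB. Dye was solubilized in 10 mM Tris and read at 515 nm. Growth was calculated against time-zero and untreated wells.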

[10] = Growth inhibition of human SF268 cells at 10 uM after 48 hrs by sulforhodamine B assay; conditions: SF-268, 48 h, read-out: GI; how it was run: as §1
[11] = Growth inhibition of human RXF393 cells at 10 uM after 48 hrs by sulforhodamine B assay; conditions: RXF 393, 48 h, read-out: GI; how it was run: as §1
[12] = Growth inhibition of human DU145 cells at 10 uM after 48 hrs by sulforhodamine B assay; conditions: DU-145, 48 h, read-out: GI; how it was run: as §1
[13] = Growth inhibition of human HCC2998 cells at 10 uM after 48 hrs by sulforhodamine B assay; conditions: HCC 2998, 48 h, read-out: GI; how it was run: as §1
NCI-H23 = test: Growth inhibition of human NCI-H23 cells at 10 uM after 48 hrs by sulforhodamine B assay; conditions: NCI-H23, 48 h, read-out: GI; how it was run: as §1
A549 = test: Growth inhibition of human A549 cells at 10 uM after 48 hrs by sulforhodamine B assay; conditions: A549, 48 h, read-out: GI; how it was run: as §1
[14] = Growth inhibition of human HCT116 cells at 10 uM after 48 hrs by sulforhodamine B assay; conditions: HCT-116, 48 h, read-out: GI; how it was run: as §1
[15] = Growth inhibition of human NCI-ADR-RES cells at 10 uM after 48 hrs by sulforhodamine B assay; conditions: read-out: GI; how it was run: as §1
M14 = test: Growth inhibition of human M14 cells at 10 uM after 48 hrs by sulforhodamine B assay; conditions: M14, 48 h, read-out: GI; how it was run: as §1
[16] = Growth inhibition of human Hs 578T cells at 10 uM after 48 hrs by sulforhodamine B assay; conditions: read-out: GI; how it was run: as §1
[17] = Growth inhibition of human OVCAR5 cells at 10 uM after 48 hrs by sulforhodamine B assay; conditions: OVCAR-5, 48 h, read-out: GI; how it was run: as §1
[18] = Growth inhibition of human UACC62 cells at 10 uM after 48 hrs by sulforhodamine B assay; conditions: UACC-62, 48 h, read-out: GI; how it was run: as §2
[19] = Growth inhibition of human SF539 cells at 10 uM after 48 hrs by sulforhodamine B assay; conditions: SF-539, 48 h, read-out: GI; how it was run: as §1
NCI-H226 = test: Growth inhibition of human NCI-H226 cells at 10 uM after 48 hrs by sulforhodamine B assay; conditions: NCI-H226, 48 h, read-out: GI; how it was run: as §1
[20] = Growth inhibition of human HOP92 cells at 10 uM after 48 hrs by sulforhodamine B assay; conditions: HOP-92, 48 h, read-out: GI; how it was run: as §1
SK-MEL-5 = test: Growth inhibition of human SK-MEL-5 cells at 10 uM after 48 hrs by sulforhodamine B assay; conditions: SK-MEL-5, 48 h, read-out: GI; how it was run: as §1
[21] = Growth inhibition of human SW620 cells at 10 uM after 48 hrs by sulforhodamine B assay; conditions: SW-620, 48 h, read-out: GI; how it was run: as §2

SMILES	inhibition of growth at 10 µM [1] [%]	inhibition of growth at 10 µM (NCI-H322M) [%]	inhibition of growth at 10 µM (KM12) [%]	inhibition of growth at 10 µM (ACHN) [%]	inhibition of growth at 10 µM [2] [%]	inhibition of growth at 10 µM (NCI-H522) [%]	inhibition of growth at 10 µM [3] [%]	inhibition of growth at 10 µM (MDA-MB-468) [%]	inhibition of growth at 10 µM [4] [%]	inhibition of growth at 10 µM [5] [%]	inhibition of growth at 10 µM [6] [%]	inhibition of growth at 10 µM [7] [%]	inhibition of growth at 10 µM [8] [%]	inhibition of growth at 10 µM [9] [%]	inhibition of growth at 10 µM (MDA-MB-435) [%]	inhibition of growth at 10 µM (SK-MEL-28) [%]	inhibition of growth at 10 µM (SR) [%]	inhibition of growth at 10 µM [10] [%]	inhibition of growth at 10 µM [11] [%]	inhibition of growth at 10 µM [12] [%]	further results
COc1ccc(Cc2nnc(Nc3cccc(OC)c3)c3ccccc23)cc1	< 30	< 30	< 30	< 30	< 30	63	41	< 30	35	< 30	77	< 30	< 30	30	< 30	< 30	35	< 30	32	< 30	inhibition of growth at 10 µM [13]: < 30%; inhibition of growth at 10 µM (NCI-H23): < 30%; inhibition of growth at 10 µM (A549): < 30%; inhibition of growth at 10 µM [14]: 40%; inhibition of growth at 10 µM [15]: 30%; inhibition of growth at 10 µM (M14): < 30%; inhibition of growth at 10 µM [16]: < 30%; inhibition of growth at 10 µM [17]: < 30%; inhibition of growth at 10 µM [18]: < 30%; inhibition of growth at 10 µM [19]: < 30%; inhibition of growth at 10 µM (NCI-H226): 37%; inhibition of growth at 10 µM [20]: 53%; inhibition of growth at 10 µM (SK-MEL-5): < 30%; inhibition of growth at 10 µM [21]: < 30%
COc1ccc(Cc2nnc(Nc3ccc(Cl)cc3)c3ccccc23)cc1	33	45	30	47	37	38	< 30	42	40	58	69	50	< 30	51	30	< 30	54	< 30	32	42	inhibition of growth at 10 µM [13]: < 30%; inhibition of growth at 10 µM (NCI-H23): 39%; inhibition of growth at 10 µM (A549): 40%; inhibition of growth at 10 µM [14]: 66%; inhibition of growth at 10 µM [15]: 48%; inhibition of growth at 10 µM (M14): 47%; inhibition of growth at 10 µM [16]: 35%; inhibition of growth at 10 µM [17]: < 30%; inhibition of growth at 10 µM [18]: 60%; inhibition of growth at 10 µM [19]: 46%; inhibition of growth at 10 µM (NCI-H226): 34%; inhibition of growth at 10 µM [20]: 76%; inhibition of growth at 10 µM (SK-MEL-5): 35%; inhibition of growth at 10 µM [21]: < 30%
COc1ccc(Cc2nnc(Nc3ccc(NC(=O)Nc4cccc(Cl)c4)cc3)c3ccccc23)cc1	< 30	< 30	< 30	39	< 30	57	< 30	< 30	< 30	< 30	31	< 30	< 30	32	< 30	< 30	< 30	< 30	40	< 30	inhibition of growth at 10 µM [13]: < 30%; inhibition of growth at 10 µM (NCI-H23): < 30%; inhibition of growth at 10 µM (A549): 35%; inhibition of growth at 10 µM [14]: 37%; inhibition of growth at 10 µM [15]: < 30%; inhibition of growth at 10 µM (M14): < 30%; inhibition of growth at 10 µM [16]: < 30%; inhibition of growth at 10 µM [17]: < 30%; inhibition of growth at 10 µM [18]: < 30%; inhibition of growth at 10 µM [19]: < 30%; inhibition of growth at 10 µM (NCI-H226): < 30%; inhibition of growth at 10 µM [20]: < 30%; inhibition of growth at 10 µM (SK-MEL-5): < 30%; inhibition of growth at 10 µM [21]: < 30%
COc1ccc(Cc2nnc(Nc3ccc(NC(=O)Nc4ccc(OC)cc4)cc3)c3ccccc23)cc1	39	< 30	39	32	< 30	36	50	< 30	33	< 30	91	81	< 30	30	< 30	< 30	39	< 30	100	< 30	inhibition of growth at 10 µM [13]: < 30%; inhibition of growth at 10 µM (NCI-H23): < 30%; inhibition of growth at 10 µM (A549): < 30%; inhibition of growth at 10 µM [14]: 34%; inhibition of growth at 10 µM [15]: < 30%; inhibition of growth at 10 µM (M14): < 30%; inhibition of growth at 10 µM [16]: 96%; inhibition of growth at 10 µM [17]: < 30%; inhibition of growth at 10 µM [18]: < 30%; inhibition of growth at 10 µM [19]: 49%; inhibition of growth at 10 µM (NCI-H226): < 30%; inhibition of growth at 10 µM [20]: < 30%; inhibition of growth at 10 µM (SK-MEL-5): < 30%; inhibition of growth at 10 µM [21]: < 30%

Source: ChEMBL document CHEMBL3779892, “Increasing the binding affinity of VEGFR-2 inhibitors by extending their hydrophobic interaction with the active site: Design, synthesis and biological evaluation of 1-substituted-4-(4-methoxybenzyl)phthalazine derivatives” (Eur J Med Chem, 2016)
